This is a sample that favours compounds with a hit; in the whole collection about 2.8% have one here.
NPY-Y1 antag: NPY-Y1 (human) receptor antagonism | P25929 | HEK293-CNG Y1 cells, membrane potential fluorescence; NPY at EC95, then isoproterenol | inhibition, % at 3.6 µM | actives 1% (n = 200,000) | AID 1040;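 active = inhibition above the campaign mean inhibition of all tested compounds plus 3 SD, cut at about 20% in these data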
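Material: HEK293 cells co-expressing NPY Y1 receptor and cyclic-nucleotide gated channel. Timing: compound incubation 1 h at room temperature, readout 45 min post-stimulation. Signal: fluorescence, membrane potential probe.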
EP2 modulator: modulators of human EP2 prostaglandin E2 receptor; P43116; EP2-expressing cells, cAMP HTRF FRET, PGE2 co-stimulation; induction, % at 25 µM; actives 0.83% (n = 260,000);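 active = compounds whose cAMP rise, as percent of the full-agonist control response, exceeds 60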;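 note: rat C6 glioma line stably carrying human EP2 under a CMV promoter; the protocol text gives 20 µM as final concentration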
Target sequence (P43116 whole entry, looked up): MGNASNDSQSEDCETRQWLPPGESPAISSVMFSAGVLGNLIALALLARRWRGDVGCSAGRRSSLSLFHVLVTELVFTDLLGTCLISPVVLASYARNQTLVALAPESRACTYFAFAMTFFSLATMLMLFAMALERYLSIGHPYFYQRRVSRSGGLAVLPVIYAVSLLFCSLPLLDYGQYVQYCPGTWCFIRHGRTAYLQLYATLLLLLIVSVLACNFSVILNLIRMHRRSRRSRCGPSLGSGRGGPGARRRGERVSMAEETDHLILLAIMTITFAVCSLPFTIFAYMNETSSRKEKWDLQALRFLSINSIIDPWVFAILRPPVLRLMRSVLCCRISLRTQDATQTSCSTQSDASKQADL
EP2 antag: inhibitors of human EP2 prostaglandin E2 receptor; P43116; C6 glioma cells expressing human EP2, cAMP TR-FRET; cells stimulated with saturating PGE2; inhibition, % at 25 µM; actives 0.52% (n = 260,000); AID 1422;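 active = percent inhibition above 40 after rounding to a whole number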;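 note: rat C6 glioma host cells with rolipram phosphodiesterase inhibitor present; the protocol text gives 20 µM as final concentration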
NPY Y2 blocker: blocks the human neuropeptide Y Y2 receptor; P49146; inhibition, % at 2.7 µM; AID 793; actives 0.99% (n = 140,000); NPY-Y2 expressing cells, antagonist mode; in the data active = inhibition above about 17%
NPY1 pot ag: potentiates or activates human NPY-Y1 receptor; P25929; NPY-Y1 expressing cells, potentiator/agonist activation; activation, % at 3.6 µM; actives 0.37% (n = 220,000); in the data active = activation above about 33%, passing the limit was not always enough;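 note: cells stimulated with NPY at EC10 then isoproterenol at EC100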
NPY-Y2 PAM-ag: human NPY-Y2 potentiation or agonism, primary screen; P49146; actives 0.45% (n = 220,000); AID 1359; activation, % at 3.6 µM; cells expressing NPY-Y2, potentiator/agonist read-out; in the data active = activation above about 27%;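 note: cells stimulated with NPY near EC25 plus isoproterenol at EC100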
A number is an active result; n = inactive; x = no result shown; + = active, no number; ! = not active in a repeat.

SMILES	NPY-Y1 antag	EP2 modulator	EP2 antag	NPY Y2 blocker	NPY1 pot ag	NPY-Y2 PAM-ag
Cn1cnc([N+](=O)[O-])c1Sc1nc(N)nc2c1ncn2[C@@H]1C[C@H](O)[C@@H](CO)O1	x	n	48	x	x	x
COc1c(C)cc(Br)cc1C(=O)Nc1ccc(Cc2ccncc2)cc1	n	64	n	x	n	n
O=C(CSc1ncnc2c1cnn2-c1ccccc1Cl)Nc1cccc2ccccc12	x	n	n	x	x	x
Cc1ccc(/C=N/N2CCN(Cc3ccccc3)CC2)o1	n	n	n	n	n	n
CSc1nc2sc3c(c2c2nnnn12)CCCC3	n	n	66	n	n	n
CCCc1ccc(Oc2cn[nH]c2-c2ccc(O)c(C)c2O)cc1	n	n	53.0	n	n	n
CCNc1nc(NC(C)C)nc(SCCOC(=O)c2ccccc2)n1	n	61.4	n	n	n	n
CC1=CC(=O)C=C(C)C1=NOS(=O)(=O)c1ccccc1	n	n	56.1	n	n	n
COCCn1nnnc1C(C(C)C)N(CCCO)Cc1cc2cc(C)c(C)cc2[nH]c1=O (stereo not drawn)	x	n	n	x	x	x
CC(C)(C)n1nnnc1C(c1cccs1)N(Cc1cccnc1)Cc1ccco1 (stereo not drawn)	n	n	n	n	n	n
O=[N+]([O-])c1ccccc1OCC(O)CNC1CCCC1 (stereo not drawn)	x	n	n	x	112	104
Nc1c(C(=O)c2ccc(Cl)cc2)oc2ccccc12	n	n	n	n	n	n
O=C(CCC1CCCCC1)Nc1c2c(nn1-c1ccc(F)cc1)CS(=O)(=O)C2	57	n	n	30	n	n
O=C(NCC1CC1)c1ccc(Nc2nc3ccc(Br)cc3[nH]2)cc1	n	n	74.2	n	n	n
Cc1cc(-c2[nH]nc3c2C(c2ccc(Cl)cc2)C(C#N)=C(N)O3)c(C)s1 (stereo not drawn)	59	n	n	69	n	n
CCC(CC)C(=O)Nc1ccc(NC(=O)c2ccco2)cc1	x	n	n	x	x	x
C[C@H](Cn1nnc2ccccc21)NC(=O)CCn1ncc2ccccc21	x	n	n	x	x	x
NC(=O)c1nc(-c2cccc(F)c2)nc2c1[nH]c(=O)n2Cc1ccccc1	x	n	x	x	x	x
Nc1ccc(O)c2c1C(=O)c1ccccc1C2=O	n	n	n	n	54	57
CCCCC(=O)Nc1nc2c(OC)cc([N+](=O)[O-])cc2s1	n	n	n	x	38.6	33.0
Cc1ccc(C(=O)N2CCCC(c3nc(-c4ccc(C)o4)no3)C2)cc1 (stereo not drawn)	x	n	n	x	x	x
Cc1ccccc1NC(=O)c1ccc(CN2CCC(Cc3ccccc3)CC2)cc1	n	n	n	n	n	38
CCCCCOc1ccc(Br)cc1CSC(=N)N	45.9	n	n	35.2	n	n
O=C(NC1CCCCC1)C(c1ccccc1)N(Cc1ccco1)C(=O)Cn1cnc2ccccc21 (stereo not drawn)	78	n	n	55	n	n
C=CCN=c1scc(-c2ccc(F)cc2)n1/N=C/c1ccccn1	n	n	n	n	59.8	33.1
SMILES	NPY-Y1 antag	EP2 modulator	EP2 antag	NPY Y2 blocker	NPY1 pot ag	NPY-Y2 PAM-ag
CCOc1ccc2[nH]c(=O)c(CN(Cc3nnnn3C3CCCCC3)C3CCCC3)cc2c1	x	n	n	x	x	x
COc1ccc(N2C(=O)/C(=C/c3cccnc3)NC2=S)cc1	n	n	n	n	n	n
Cc1c(N2CCCC2)cc2c(c1NC(=O)c1ccccc1Cl)C(C)(C)CC2(C)C	x	n	47!	x	n	n
COc1ccccc1N=c1oc2cc(O)ccc2cc1C(=O)NCC1CCCO1 (stereo not drawn)	24	n	n	21	n	n
Oc1cccc(Nc2nc(N3CCOCC3)nc(N3CCOCC3)n2)c1	x	n	n	x	x	x
COC(=O)c1ccc(C2NC(=O)C(=O)/C2=C(\O)c2ccc(OC)c(OC)c2)cc1 (stereo not drawn)	x	n	n	x	x	x
COc1ccccc1OCC(O)CNCc1ccc2c(c1)OCO2 (stereo not drawn)	x	n	n	x	79	48
O=C(COc1ccccc1)Nc1ccccc1N1CCCC1	x	n	n	x	x	x
CCCCCCSc1nc2c(c(=O)[nH]c(=O)n2C)n1C	n	64	n	n	n	n
NCc1c(O)ccc2ccccc12	x	n	n	x	n	n
COC(=O)CNC(=O)CN1C(=O)N(c2ccccc2)C(N(O)C(=O)Nc2ccccc2)C1(C)C (stereo not drawn)	n	n	n	n	n	n
COC(C(=O)N1CCc2nc(N3CCCCC3)[nH]c(=O)c2C1)c1ccccc1 (stereo not drawn)	x	n	n	x	x	x
C=C(C)CSc1nc2c(c(=O)n(C)c(=O)n2C)n1Cc1ccc(Cl)cc1	x	61.2	n	x	x	x
CCOc1ccc2[nH]c(=O)c(CN(Cc3ccc(F)cc3)Cc3nnnn3C3CCCC3)cc2c1	x	61	n	x	x	x
COc1ccc(C(c2nnnn2C2CCCCC2)N2CCN(c3ccccc3)CC2)c(OC)c1 (stereo not drawn)	x	n	n	x	x	x
Cc1nc2c(c(=O)[nH]1)CCN(C(=O)C1C3C=CC4(CN(C(C)C)C(=O)C14)O3)C2 (stereo not drawn)	x	n	n	x	x	x
Cc1ccccc1Nc1c(-c2cccnc2)nc2ccccn12	x	n	n	x	n	n
CCOCCCNC(=O)c1ccc(Cn2c(=O)[nH]c3ccsc3c2=O)cc1	n	n	n	x	n	n
C=C(C)CSc1nc2c(c(=O)n(C)c(=O)n2C)n1Cc1ccccc1Cl	x	74	n	x	x	x
CC(=O)Nc1ccc(Oc2cnc3ccccc3n2)cc1	n	n	n	n	n	n
Cc1cccc(NC(=O)CCC(=O)OCC(=O)c2ccc(Oc3ccc([N+](=O)[O-])cc3)cc2)c1	n	n	n	n	53	47
CCn1c(SCC(=O)Nc2cc(C)cc(C)c2)nc2c1c(=O)n(C)c(=O)n2C	x	n	n	x	x	x
CCN1/C(=C/c2ccc3cc(C)ccc3[n+]2CC)Sc2ccc(C)cc21	x	n	n	x	x	x
COc1ccc(CN(CCC(c2ccc(F)cc2)C2CCOC(C)(C)C2)C(=O)c2ccco2)cc1 (stereo not drawn)	21.8	n	n	19.8	n	n
c1cncc(CSc2nnc3c4ccccc4nc(C4CCCCC4)n23)c1	x	65	n	x	x	x
SMILES	NPY-Y1 antag	EP2 modulator	EP2 antag	NPY Y2 blocker	NPY1 pot ag	NPY-Y2 PAM-ag
CC(C)Sc1nc2ncnc(N)c2[nH]1	n	n	n	x	n	n
CCc1ccc(CN(Cc2ccccn2)C2CC(C)(C)NC(C)(C)C2)o1	x	n	n	x	x	x
Nc1nc(-c2cccc([N+](=O)[O-])c2)cc(-c2cc(-c3cccc([N+](=O)[O-])c3)nc(N)n2)n1	x	n	44	x	x	x
CN(C)c1ccc2nc3ccc(=[N+](C)C)cc-3sc2c1	n	n	+	x	n	n
CCc1ccc2[nH]c(=O)c(C(c3nnnn3C(C)(C)C)N3CCN(c4ccccc4F)CC3)cc2c1 (stereo not drawn)	x	74	n	x	x	x
COc1ccccc1C(=O)NCc1ccccc1	n	n	n	n	n	n
CC1CCC(C(C)C)C(OC(=O)C[n+]2cc(-c3ccc(Cl)cc3)n3c2CCC3)C1 (stereo not drawn)	x	n	n	x	n	n
O=C(NCCc1nc(-c2ccncc2)n[nH]1)C1CCCC1	x	n	n	x	x	x
